# ADAM17 inh: inhibits human ADAM17; actives 0.83% (n = 370,000); inhibition, % at 6.95 µM; P78536; AID 720648; recombinant ADAM17, EDANS/DABCYL FRET peptide cleavage;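 active = inhibition above the mean of compounds lying between control limits plus 3 SD, set per campaign, cut at about 8.5% in these data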;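 note: 0% = DMSO-only wells as the low control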
# Target sequence (P78536 215-824 limits assumed): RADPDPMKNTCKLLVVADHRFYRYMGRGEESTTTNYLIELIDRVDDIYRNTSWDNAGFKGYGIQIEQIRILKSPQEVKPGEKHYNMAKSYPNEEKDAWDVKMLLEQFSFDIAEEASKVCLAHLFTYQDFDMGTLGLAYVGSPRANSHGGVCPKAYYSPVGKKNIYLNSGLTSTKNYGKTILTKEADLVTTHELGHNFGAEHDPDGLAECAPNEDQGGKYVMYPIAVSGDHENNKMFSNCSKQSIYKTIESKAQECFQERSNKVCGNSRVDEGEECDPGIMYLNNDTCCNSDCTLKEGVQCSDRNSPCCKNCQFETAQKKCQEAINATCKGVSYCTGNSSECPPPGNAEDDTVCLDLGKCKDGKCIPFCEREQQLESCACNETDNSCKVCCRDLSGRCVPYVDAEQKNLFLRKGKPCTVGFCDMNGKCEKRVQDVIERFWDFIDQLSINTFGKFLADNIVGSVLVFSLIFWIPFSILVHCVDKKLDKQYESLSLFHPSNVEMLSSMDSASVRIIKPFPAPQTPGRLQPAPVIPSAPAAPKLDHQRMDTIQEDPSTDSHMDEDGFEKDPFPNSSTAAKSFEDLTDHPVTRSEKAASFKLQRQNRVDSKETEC
# DDE Tn7 FP inh: disrupts Tn7 cyclic peptide binding to fibrin D-Dimer-E complex; P02675; FP displacement of FITC-Tn7 peptide from fibrin DD(E); 0% = median of compound wells per plate; inhibition, % at 8.3 µM; actives 0.13% (n = 370,000);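 active = inhibition above the mean of compounds falling within the control limits plus 3 SD of them, cut at about 14% in these data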;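 note: 0% = plate median of compound wells and 100% = 10 µM Aha-Tn7 peptide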
#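 Measure: % inhibition scaled between sample-field median and high-control FP; Test system: human fibrin DD(E); Quantity: 2 µM final DD(E) protein; Doses: one dose, 8.3 µM nominal; Schedule: compound with protein 10 min, then 3 h after probe, room temperature; Detection: fluorescence polarization; Medium: Tris buffer with calcium and detergent, pH 7.8.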
# PLCb3 inh: blocks human PLC-beta3 enzyme activity. Purified PLC-beta3, fluorogenic substrate, fluorescence. inhibition, % at 12.2 µM. actives 0.18% (n = 370,000);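 note: 0% = median of compound wells on plate and 100% = full blocker control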
# ADAM10 inh: inhibits human ADAM10; recombinant ADAM10, EDANS/DABCYL FRET peptide cleavage, 3 h; inhibition, % at 7 µM; actives 0.62% (n = 370,000); AID 720582;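 active = inhibition above a per-campaign cutoff equal to the mean of compounds falling between control-based bounds plus 3 SD, cut at about 20% in these data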;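 note: 0% = DMSO wells while the 100% control is not disclosed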
# PLC-gamma1 inh: blocks human PLC-gamma1 enzyme activity | AID 720700 | P19174 | actives 0.84% (n = 370,000) | purified PLC-gamma1, fluorogenic substrate, fluorescence | inhibition, % at 12.2 µM; in the data active = inhibition above about 9.5%
# DDE Tn6 FP inh: inhibitors of Tn6 peptide binding to human fibrin DD(E); Fibrin DD(E) TRITC-Tn6 fluorescence polarization displacement; inhibition, % at 8.3 µM; actives 0.21% (n = 370,000);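 active = inhibition above a per-campaign cutoff: mean of compounds within control limits plus 3 SD, cut at about 15% in these data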;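 note: 0% = median of all compound wells on the plate and 100% = blocking peptide control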
# PLCg1 ctr: PLC-gamma1 inhibition, counter-screen for PLC-beta3 hits; inhibition, % at 12.3 µM; AID 743258; shares compounds with PLC-gamma1 inh; purified PLC-gamma1, fluorogenic substrate, fluorescence; actives 3.1% (n = 3,300); in the data active = inhibition above about 9.5%
# PLCbeta3 conf: confirmation of human PLC-beta3 inhibitors. inhibition, % at 12.3 µM. purified PLC-beta3, fluorogenic substrate fluorescence. actives 1% (n = 3,300). shares compounds with PLC-gamma1 inh
# Active calls of the source: *; · = not tested or not shown. The list is not random: actives were taken first. Their share in the collection is about 2.3%. Cut-off read from the data, not from the text of the source, unless noted: active = inhibition above about 11%; inactive = the rest.
SMILES,ADAM17 inh,DDE Tn7 FP inh,PLCb3 inh,ADAM10 inh,PLC-gamma1 inh,DDE Tn6 FP inh,PLCg1 ctr,PLCbeta3 conf
O=C(CSc1nnc(SCc2cccc3ccccc23)s1)c1ccc(F)cc1,0.0,3.8,-2.9,4.3,-1.8,-7.4,·,·
Cc1cc(Cl)ccc1OCC(=O)N/N=C/c1ccc[nH]1,-0.3,3.1,2.3,3.9,-1.4,5.6,·,·
COC(=O)CN1CC(=O)N(c2ccccc2)C1=S,-6.3,3.3,-3.3,1.6,10.5*,-6.7,0.3,-5.0
Cn1ncc2nnn(-c3ccccc3)c(=O)c21,-4.1,-2.1,1.9,-1.0,-0.4,7.8,·,·
COc1ccc(Oc2cccc3c2S(=O)(=O)N(C2CC2)C[C@@H](COCc2ccccc2)O3)cc1,2.4,-0.8,-2.7,3.1,-4.2,-6.3,·,·
CC(C)Oc1nnnn1-c1ccccc1,2.3,-6.7,3.4,2.8,3.2,5.3,·,·
O=C(ON=C1CCN(c2ccc([N+](=O)[O-])cc2)CC1)c1ccccc1,2.2,1.6,0.4,1.9,9.9*,2.6,-5.9,-3.9
CCOC(=O)CN(C(=O)Cn1nnc(-c2ccc(C)cc2)n1)C(CC)C(=O)NC1CCCC1 (centres undefined),6.0,-0.7,6.2,11.3,12.7*,0.9,-1.1,-7.8
CCN(CC)c1nc(N)c([N+](=O)[O-])c(NCCO)n1,5.7,0.8,8.3,14.2,10.3*,-9.8,-1.1,5.0
COc1ccc2[nH]cc(C(C)c3c[nH]c4ccccc34)c2c1 (centres undefined),3.1,-6.5,-8.2,0.4,-4.8,-4.1,·,·
O=C(OCC(=O)C12CC3CC(CC(C3)C1)C2)c1ccc(O)cc1O,3.0,4.6,3.5,6.2,10.1*,7.2,2.0,2.7
Cc1cc(=O)c2n(Cc3ccccc3Cl)nc[n+]2[nH]1,-4.4,-7.0,0.7,-7.5,14.2*,1.1,-2.6,-0.9
C/C=C(\C)CN1CCCC(CO)(Cc2ccccc2)C1 (centres undefined),1.6,-5.2,-4.8,3.7,12.0*,-5.9,-1.6,0.1
COc1ccc(C(=O)OCC(=O)Nc2c(C)n(C)n(-c3ccccc3)c2=O)cc1,6.2,3.6,1.0,3.2,12.0*,2.6,-3.3,-4.3
Cc1cccc(N=Nc2c(N)n[nH]c2-c2ccc(Cl)cc2)c1,7.3,-3.4,9.6,10.1,11.2*,1.6,8.0,5.5
COc1ccc2c(c1)OC(=O)CC2c1cc(OC)c(OC)c(OC)c1 (centres undefined),3.6,-5.8,8.1,6.9,10.8*,-1.2,-3.6,-11.4
COc1ccc(-n2c(SCC(=O)N3CCCCC3C)nnc2-c2ccncc2)cc1 (centres undefined),-1.3,0.8,1.2,-3.3,-1.6,-1.9,·,·
CC(=O)N=c1sc(C(C)(C)C)c(C)n1C,3.4,2.5,0.9,6.6,9.8*,-5.5,-2.5,-4.2
COc1ccc(CCN2CC(C(=O)N(C)CC(=O)Nc3ccc(F)c(F)c3F)CC2=O)cc1OC (centres undefined),-1.1,-1.8,-0.9,-13.3,11.1*,-2.3,-3.8,-0.9
CCCCc1cccc2[nH]cc(C)c12,-2.5,0.4,-10.8,0.0,-4.7,-7.3,·,·
c1ccc(Cn2ncc3ccccc32)cc1,5.8,-12.7,3.1,-1.2,14.9*,2.5,-8.0,-0.9
CCN1CCCCC(NC(=O)c2ccc(C)cc2)C1=O (centres undefined),3.6,5.1,1.5,0.9,9.4,7.7,·,·
CCN(CC)C(=O)CC[C@@H]1CC[C@]2(CCCN(Cc3nccs3)C2)O1,-3.2,-0.9,-1.7,-10.1,-2.9,4.5,·,·
CNc1c(NS(=O)(=O)c2ccc(OC)c(Cl)c2)c(=O)oc2ccccc12,-9.0,0.5,-1.4,-23.1,10.9*,4.3,-9.2,-5.4
C=CCN(C(=O)CNC(=O)c1cccs1)C(C(=O)NC1CCCCC1)c1cccnc1 (centres undefined),1.6,-2.1,8.5,5.4,9.7*,0.4,7.8,5.1
SMILES,ADAM17 inh,DDE Tn7 FP inh,PLCb3 inh,ADAM10 inh,PLC-gamma1 inh,DDE Tn6 FP inh,PLCg1 ctr,PLCbeta3 conf
O=C(NCCc1ccccn1)c1cccc(S(=O)(=O)N2CCCCCC2)c1,3.3,8.0,13.7*,7.4,14.9*,2.4,0.1,0.6
O=C(Nc1ccc(Br)cc1)O[C@@H]1CC[C@@]23CCCN2C(=O)CCC[C@H]3C1,3.5,-11.9,1.0,9.3,2.8,0.5,·,·
COc1ccccc1NC(=O)OCCN1CCCC12CCC(c1ccccc1)CC2 (centres undefined),-2.5,0.2,-1.0,-6.4,-1.9,1.4,·,·
COc1ccc(C(=O)NCC(=O)OC2CCCCC2=O)cc1 (centres undefined),4.6,-2.5,13.6*,10.8,8.1,-4.0,0.5,0.8
COc1ccc(S[C@]2(C(=O)NCCCN(C)C)CC(=O)N[C@@H]2c2ccc(OC)cc2)cc1,-2.2,-1.1,-1.8,-4.3,-0.8,-3.1,·,·
O=C(COC(=O)c1cnccn1)c1ccccc1,-1.8,-1.9,11.8*,-1.6,-0.7,-5.5,-4.1,-0.4
O=C(N/C(=C\c1ccccc1)C(=O)N1CCCCCC1)c1ccccc1,-4.5,-3.0,0.4,0.9,9.6*,-6.7,-2.9,-0.6
Cc1ccc(NC(=S)N(N)CCO)cc1,4.2,2.2,5.4,7.2,11.7*,-0.9,-0.3,-1.2
O=S1(=O)c2c(cccc2N2CCC[C@H]2CO)O[C@@H]2CCN1C2,-1.9,3.1,0.3,0.4,-4.0,-1.9,·,·
CC1(C(=O)Nc2ccc(Cl)cc2)Cc2c(-c3ccc(C(N)=O)cc3)ccnc2O1 (centres undefined),-2.6,3.1,-3.0,3.5,1.6,1.9,·,·
O=C(OCC(=O)C12CC3CC(CC(C3)C1)C2)c1cnccn1,0.2,-8.1,2.7,-5.5,12.4*,-3.1,1.0,1.3
C=CCc1cccc(C=NNC(=O)c2ccco2)c1O,-4.1,0.4,-59.1,-37.0,-41.3,-1.1,·,·
O=C(CCNC(=O)c1ccccc1Cl)Nc1ccc2c(c1)OCO2,5.1,-1.1,9.7,13.6,11.0*,-2.4,-1.9,-1.0
O=C1OCC2=C1C(c1ccccc1)CC(=O)N2c1ccc(F)cc1 (centres undefined),2.0,-5.7,2.0,8.8,11.2*,4.9,-0.4,2.5
COc1ccc2c(c1)CNC2CS(=O)(=O)NCC(C)C (centres undefined),-22.3,-12.2,-44.3,-79.1,-33.2,3.7,·,·
CCOc1nc(Nc2ccc([N+](=O)[O-])cc2)nc(NC(C)(C)C)n1,8.2,-7.1,1.6,-4.4,9.8*,-8.0,-3.3,1.3
O=C(Nc1ccc2nn(-c3ccccc3)nc2c1)c1ccc2c(c1)OCCO2,-51.6,-3.9,-30.9,-139.4,-24.4,-3.5,·,·
